Results published in ChEMBL document CHEMBL3804777, “Identification and Preclinical Pharmacology of BMS-986104: A Differentiated S1P1 Receptor Modulator in Clinical Trials” (ACS Med Chem Lett, 2016).
Activity calls are given as the source filed them. The rule behind the calls is not given here.

Experiments:
Mus musculus [1] = experiment: Reduction of blood lymphocyte level in BALB/c mouse administered through oral gavage after 24 hrs by hematology analysis; format: functional, organism-based; conditions: for ED50: po
[2] = molecular target: T1, Sphingosine 1-phosphate receptor 4 (Homo sapiens, UniProt O95977); experiment: Agonist activity at human S1P4 receptor by GTPgammaS binding assay; format: functional
T1 sequence (O95977 whole entry): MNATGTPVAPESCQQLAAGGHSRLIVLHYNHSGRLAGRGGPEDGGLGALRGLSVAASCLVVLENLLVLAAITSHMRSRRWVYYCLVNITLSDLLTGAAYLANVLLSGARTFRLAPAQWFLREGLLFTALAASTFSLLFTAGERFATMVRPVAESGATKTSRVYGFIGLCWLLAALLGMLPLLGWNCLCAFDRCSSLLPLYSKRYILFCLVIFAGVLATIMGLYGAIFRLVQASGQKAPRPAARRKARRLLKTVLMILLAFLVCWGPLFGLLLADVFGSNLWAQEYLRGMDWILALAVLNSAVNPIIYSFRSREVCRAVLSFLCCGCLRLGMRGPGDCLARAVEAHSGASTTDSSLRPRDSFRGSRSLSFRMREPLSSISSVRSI

[3] = Toxicity in human-inducible pluripotent stem cell-derived Cardiomyocyte assessed as reduction in cardiomyocyte beating after 2 hrs; conditions: cardiac muscle cell
In short: (§1)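 Cultured human iPSC-derived cardiomyocytes expressing S1P1 and S1P3, exposed to a range of concentrations of the phosphate; beating rate measured and the no-effect concentration determined.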

[4] = Toxicity in human-inducible pluripotent stem cell-derived Cardiomyocyte assessed as reduction in cardiomyocyte beating at 0.1 nM after 2 hrs; conditions: cardiac muscle cell, 0.0001 µM; in short: as §1
[5] = Toxicity in human-inducible pluripotent stem cell-derived Cardiomyocyte assessed as reduction in cardiomyocyte beating at 1 nM after 2 hrs; parameters: scale not given: the % may be the effect or the level left; conditions: cardiac muscle cell, 0.001 µM; in short: as §1
Heart [6] = experiment: Toxicity in guinea pig heart assessed as reduction in ventricular rate at 1 nM after 10 mins by ECG analysis; format: tissue-based, Cavia porcellus, Cardiac ventricle; conditions: 0.001 µM
In short: (§2)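 Isolated guinea pig hearts perfused with the phosphate at the stated concentrations; ventricular rate and atrioventricular conduction (third-degree AV block) monitored.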

Heart [7] = experiment: Toxicity in guinea pig heart assessed as third degree AV block at 1 nM after 10 mins by ECG analysis; format: tissue-based, Cavia porcellus; conditions: 0.001 µM; in short: as §2
Heart [8] = experiment: Toxicity in guinea pig heart assessed as reduction in ventricular rate at 1000 nM after 10 mins by ECG analysis; format: tissue-based, Cavia porcellus, Cardiac ventricle; conditions: 1 µM; in short: as §2
Heart [9] = experiment: Toxicity in guinea pig heart assessed as reduction in ventricular rate at 100 nM after 10 mins by ECG analysis; format: tissue-based, Cavia porcellus, Cardiac ventricle; conditions: 0.1 µM; in short: as §2
Heart [10] = experiment: Toxicity in guinea pig heart assessed as third degree AV block at 1000 nM after 10 mins by ECG analysis; format: tissue-based, Cavia porcellus; conditions: 1 µM; in short: as §2
[11] = molecular target: T2, Sphingosine 1-phosphate receptor 1 (Homo sapiens, UniProt P21453); experiment: Agonist activity at human S1P1 receptor expressed in CHO cells assessed as ERK phosphorylation after 7 mins by alphaLISA; format: cell-based
T2 sequence (P21453 whole entry): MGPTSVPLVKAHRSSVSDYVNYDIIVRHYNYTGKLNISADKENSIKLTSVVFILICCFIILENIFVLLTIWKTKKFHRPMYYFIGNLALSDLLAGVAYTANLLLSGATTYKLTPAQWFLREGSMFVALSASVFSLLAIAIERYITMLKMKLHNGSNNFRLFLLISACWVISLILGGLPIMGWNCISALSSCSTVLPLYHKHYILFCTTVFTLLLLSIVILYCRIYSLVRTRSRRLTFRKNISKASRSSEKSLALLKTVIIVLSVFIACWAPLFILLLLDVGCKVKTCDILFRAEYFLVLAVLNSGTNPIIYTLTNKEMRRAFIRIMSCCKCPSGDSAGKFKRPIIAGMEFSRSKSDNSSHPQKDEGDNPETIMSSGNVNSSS

[12] = molecular target: T2, Sphingosine 1-phosphate receptor 1; experiment: Agonist activity at human S1P1 receptor expressed in CHO cells assessed as cAMP accumulation after 30 mins by HTRF analysis; format: functional, cell-based
Heart [13] = experiment: Toxicity in guinea pig heart assessed as third degree AV block at 100 nM after 10 mins by ECG analysis; format: tissue-based, Cavia porcellus; conditions: 0.1 µM; in short: as §2
[14] = molecular target: T3, Sphingosine 1-phosphate receptor 3 (Homo sapiens, UniProt Q99500); experiment: Agonist activity at human S1P3 receptor by GTPgammaS binding assay; format: functional
T3 sequence (Q99500 whole entry): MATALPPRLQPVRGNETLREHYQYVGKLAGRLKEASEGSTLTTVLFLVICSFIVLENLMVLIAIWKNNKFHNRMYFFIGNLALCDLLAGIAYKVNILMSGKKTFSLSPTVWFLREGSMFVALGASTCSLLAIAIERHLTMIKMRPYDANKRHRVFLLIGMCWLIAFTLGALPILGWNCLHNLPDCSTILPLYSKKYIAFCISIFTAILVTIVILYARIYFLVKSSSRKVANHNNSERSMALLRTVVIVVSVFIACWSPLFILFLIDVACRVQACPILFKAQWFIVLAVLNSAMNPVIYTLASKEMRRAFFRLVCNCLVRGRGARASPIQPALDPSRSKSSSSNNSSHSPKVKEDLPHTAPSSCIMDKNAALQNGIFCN

[15] = molecular target: Sphingosine 1-phosphate receptor 5 (Homo sapiens, UniProt Q9H228); experiment: Agonist activity at human S1P5 receptor by GTPgammaS binding assay; format: functional
Chain of Sphingosine 1-phosphate receptor 5 (Q9H228 whole entry): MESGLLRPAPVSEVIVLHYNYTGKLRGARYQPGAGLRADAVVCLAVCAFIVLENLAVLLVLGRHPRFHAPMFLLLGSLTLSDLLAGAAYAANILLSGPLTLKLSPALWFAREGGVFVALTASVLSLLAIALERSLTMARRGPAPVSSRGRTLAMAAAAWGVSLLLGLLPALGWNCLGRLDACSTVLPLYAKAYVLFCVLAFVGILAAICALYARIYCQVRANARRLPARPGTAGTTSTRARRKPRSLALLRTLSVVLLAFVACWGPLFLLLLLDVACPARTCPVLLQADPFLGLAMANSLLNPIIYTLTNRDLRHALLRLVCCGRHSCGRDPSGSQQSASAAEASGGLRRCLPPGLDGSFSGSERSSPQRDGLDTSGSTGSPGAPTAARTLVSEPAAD

[16] = molecular target: T2, Sphingosine 1-phosphate receptor 1; experiment: Agonist activity at human S1P1 receptor expressed in CHO cells co-expressing GFP assessed as cellular internalization after 45 mins by Hoechst assay; format: cell-based
[17] = molecular target: T3, Sphingosine 1-phosphate receptor 3; experiment: Antagonist activity at human S1P3 receptor by GTPgammaS binding assay; format: functional
Blood [18] = experiment: Drug metabolism in BALB/c mouse blood assessed as formation of phosphate ester metabolite at 10 mg/kg administered through oral gavage after 24 hrs by LC/MS/MS analysis; format: ADME, organism-based; conditions: in vivo
In short: (§3)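 Mouse PK study: alcohol prodrug given orally at 10 mg/kg, and formation of the phosphate metabolite in blood measured.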

Mus musculus [19] = experiment: Reduction of blood lymphocyte level in BALB/c mouse at 1 mg/kg administered through oral gavage after 24 hrs by hematology analysis; format: functional; parameters: scale not given: the % may be the effect or the level left
In short: (§4)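 Mice given a single oral 1 mg/kg dose; circulating lymphocytes counted 24 h later as the pharmacodynamic marker.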

[20] = Drug metabolism in BALB/c mouse whole blood assessed as whole blood phosphate area ratio at 10 uM after 4 hrs by LC/MS/MS analysis; format: ADME, tissue-based
In short: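 Mouse whole blood incubated with the amino-alcohol prodrug; phosphorylated product measured by LC/MS/MS after 4 h to give the relative extent of phosphate ester formation.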

Blood [21] = experiment: Drug metabolism in BALB/c mouse blood assessed as formation of phosphate ester metabolite at 10 mg/kg administered through oral gavage after 4 hrs by LC/MS/MS analysis; format: ADME, organism-based; conditions: in vivo; in short: as §3
Blood [22] = experiment: Drug metabolism in BALB/c mouse blood assessed as formation of phosphate metabolite at 1 mg/kg administered through oral gavage after 24 hrs by LC/MS/MS analysis; format: ADME, organism-based; conditions: in vivo
In short: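 Single oral 1 mg/kg dose in mice; phosphate level in blood determined at 24 h postdose.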

Mus musculus [23] = experiment: Reduction in blood lymphocyte level in BALB/c mouse at 1 mg/kg, po after 24 hrs by hematology analysis; format: functional, organism-based; in short: as §4

Row | SMILES | EC50 (Mus musculus [1]) [nM] | EC50 [2] [nM] | Drug metabolism (Blood [18]) [nM] | Ratio [20] | Drug metabolism (Blood [21]) [nM] | ED50 (Mus musculus [1]) [mg/kg] | Activity [5] | Activity (Mus musculus [19]) [%] | other results
1 | CCCCCCCCc1ccc(CCC(N)(CO)COP(=O)(O)O)cc1 (stereo unspecified) | 5.6 | 0.09 |  |  |  | 0.017 | 35% |  | Activity [3]: Dose-dependent effect; Activity [4]: Non-toxic; Activity (Heart [6]): 32 bpm; Activity (Heart [7]): Toxic
2 | CCCCCC[C@@H]1CCc2cc([C@H]3CC[C@](N)(COP(=O)(O)O)C3)ccc2C1 | 7.9 | 10.5 |  |  |  | 0.12 | Non-toxic |  | Activity (Heart [8]): Toxic; Activity (Heart [9]): Non-toxic; Activity (Heart [10]): Toxic; EC50 [11]: 8.16 nM; EC50 [12]: 0.006 nM; Activity (Heart [13]): Non-toxic; EC50 [14]: > 1000 nM; EC50 [15]: 10.7 nM; EC50 [16]: 0.114 nM; IC50 [17]: > 1000 nM
3 | CCCCCCC1CCc2cc(C3CCC(N)(CO)C3)ccc2C1 (stereo in doubt; 3a) |  |  | 14 | 0.07 | < 9.8 |  |  | 12 | 
4 | CCCCCCC1CCc2cc(C3CCC(N)(CO)C3)ccc2C1 (stereo in doubt; 3b) [listing 2 of 2 here] |  |  |  |  |  |  |  |  | Activity (Mus musculus [23]): Active

The next lines start with results.

Row | EC50 (Mus musculus [1]) [nM] | EC50 [2] [nM] | Drug metabolism (Blood [18]) [nM] | Ratio [20] | Drug metabolism (Blood [21]) [nM] | SMILES | ED50 (Mus musculus [1]) [mg/kg] | Activity [5] | Activity (Mus musculus [19]) [%] | other results
5 |  |  | 475 | 1.6 | 67 | CCCCCCC1CCc2cc(C3CCC(N)(CO)C3)ccc2C1 (stereo in doubt; 3b) [listing 1 of 2 here] |  |  | 90 | Drug metabolism (Blood [22]): 47 nM
6 |  |  | 46 | 0.14 | 12 | CCCCCCC1CCc2cc(C3CCC(N)(CO)C3)ccc2C1 (stereo in doubt; 3c) |  |  | 18 | 
